The test system of one assay is Plasmodium falciparum. Description: Antiplasmodial activity against ring-stage Plasmodium falciparum 3D7 assessed as reduction in parasite viability after 72 hrs by LDH assay. Format: functional, organism-based. The following applies: 3D7, 72 h. Put shortly:
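Sorbitol-synchronised early ring-stage parasites grown in RPMI-HEPES with L-glutamine and Albumax II, exposed to ten-point compound titrations in DMSO (≤0.02% final) for 72 h. Parasitemia read by LDH activity (NADH consumption) relative to DMSO control. EC50 from 4-parameter variable-slope sigmoidal fit; means and SD of three independent experiments.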

A further assay relates to HepG2. Description: Cytotoxicity against human HepG2 cells after 48 hrs by CellTiter-Glo assay. The format is functional, cell-based. To be noted: HepG2, 48 h. Put shortly: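 Cells kept in DMEM with 10% FCS at 37 °C, 5% CO2. 1 × 10^4 cells seeded per well and exposed to a 10-point compound titration for 48 h at 37 °C. Viability normalised to DMSO (100%) and 10 µM bortezomib (0%). EC50 given as mean and SD of three experiments.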

The nature of assay [1]: Inhibition of recombinant Plasmodium vivax plasmepsin 5 expressed in High five insect cells using DABCYLRNKRTLAQKQ-E-EDANS as substrate measured after 120 mins by fluorescence assay. A digest of the protocol:
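Enzyme purified by anti-FLAG affinity then Superdex 75 gel filtration. Each well held 2.5 ng enzyme and 12 µM (Km) substrate in 25 mM Tris-HCl/25 mM MES pH 6.4 with 0.005% Tween-20 and 1% DMSO final. Ten-point 1-in-3 compound dilutions. Fluorescence read at ex 340/em 495 nm. IC50 from four-parameter fit constrained to 0 and 100%; mean and SD, n=3.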

Assay [2] deals with Plasmepsin V (Plasmodium falciparum (isolate 3D7)) (UniProt Q8I6Z5). Description: Inhibition of plasmepsin 5 in Plasmodium falciparum 3D7 co-expressing PfEMP3-GFP infected in human erythrocytes assessed as accumulation of uncleaved PfEMP3-GFP at 1 to 10 uM after 3 hrs by immunoblot analysis. Format: cell-based. Put shortly: (§1)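 Parasites cultured in O+ erythrocytes at 4% haematocrit in RPMI 1640 with 25 mM HEPES pH 7.4, 0.2% bicarbonate, 0.5% Albumax II under 5% CO2/5% O2 gas at 37 °C. Magnet-purified 24–34 h trophozoites treated 3 h at 37 °C; DMSO vehicle control. Saponin-lysed pellets run on SDS-PAGE and probed with anti-GFP, with HSP70 as loading control. ECL read-out, quantified by densitometry.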
(In general: In western blotting, separated proteins are transferred to a membrane and probed.)

The target is the same in assay [3]. As to the kind of experiment: Inhibition of plasmepsin 5 in Plasmodium falciparum 3D7 co-expressing PfEMP3-GFP infected in human erythrocytes assessed as accumulation of uncleaved PfEMP3-GFP after 3 hrs by immunoblot analysis. The format is cell-based. A digest of the protocol: as §1
For assay [4] the target is unchanged. As to the kind of experiment: Inhibition of plasmepsin 5 in Plasmodium falciparum 3D7 co-expressing PfEMP3-GFP infected in human erythrocytes assessed as accumulation of uncleaved PfEMP3-GFP at 1 to 20 uM after 3 hrs by immunoblot analysis. The format is cell-based. Put shortly:
as §1

From ChEMBL document CHEMBL4270524, “Enhanced antimalarial activity of plasmepsin V inhibitors by modification of the P2 position of PEXEL peptidomimetics” (Eur J Med Chem, 2018) come the findings set out here.

Calls of active or inactive are those of the source. The rule behind the calls is not given here. Square brackets hold non-standard residues; d marks the D form. Peptide text beside a SMILES is read from it. * marks the point of attachment. Dip = N[C@H](C(=O)O)C(c1ccccc1)c1ccccc1; Sta = CC(C)C[C@H](N)[C@@H](O)CC(=O)O; Gly(cPent) = N[C@H](C(=O)O)C1CCCC1; Igl = N[C@H](C(=O)O)C1Cc2ccccc2C1; Chg = N[C@H](C(=O)O)C1CCCCC1; NHPhenethyl = c1ccc(CCN*)cc1; Phg = N[C@H](C(=O)O)c1ccccc1; Tle = CC(C)(C)[C@H](N)C(=O)O; Nva = CCC[C@H](N)C(=O)O; Abu = CC[C@H](N)C(=O)O; Cbz = O=C(OCc1ccccc1)* Bounds are passed on as bounds.

Chain of Plasmepsin V (Plasmodium falciparum (isolate 3D7)) (Q8I6Z5 whole entry, looked up): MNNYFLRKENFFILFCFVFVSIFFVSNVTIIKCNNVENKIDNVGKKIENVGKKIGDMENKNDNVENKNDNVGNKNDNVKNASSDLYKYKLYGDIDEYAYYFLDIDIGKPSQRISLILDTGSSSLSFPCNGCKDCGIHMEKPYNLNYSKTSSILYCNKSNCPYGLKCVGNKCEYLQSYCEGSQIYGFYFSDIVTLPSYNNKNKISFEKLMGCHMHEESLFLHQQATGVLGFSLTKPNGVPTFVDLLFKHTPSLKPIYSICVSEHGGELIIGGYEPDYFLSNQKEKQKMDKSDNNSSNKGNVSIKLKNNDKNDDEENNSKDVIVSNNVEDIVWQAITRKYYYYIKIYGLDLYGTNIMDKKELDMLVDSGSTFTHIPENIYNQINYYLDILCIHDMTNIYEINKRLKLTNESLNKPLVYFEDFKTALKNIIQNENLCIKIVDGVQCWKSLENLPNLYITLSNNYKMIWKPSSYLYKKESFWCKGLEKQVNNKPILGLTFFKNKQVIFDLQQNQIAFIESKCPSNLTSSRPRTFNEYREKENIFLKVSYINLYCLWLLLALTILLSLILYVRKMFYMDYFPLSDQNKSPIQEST

Broadly, the EC50 is the concentration at which the effect is half-maximal. By IC50 is commonly meant the concentration at which inhibition is half-maximal. On to `CC(C)C[C@H](NC(=O)[C@@H](NC(=O)[C@H](CCCNC(=N)N)NS(=O)(=O)Cc1ccccc1)C(C)C)[C@@H](O)CC(=O)NCCc1ccccc1`, for which the EC50 is 4.03 µM in the assay on Plasmodium falciparum and above 40 µM with HepG2. Moreover, the IC50 in assay [1] amounted to 0.123 µM.
On to `CC(C)C[C@H](NC(=O)[C@@H](NC(=O)[C@H](CCONC(=N)N)NC(=O)OCc1ccccc1)C(C)C)[C@@H](O)CC(=O)NCCc1ccccc1`, for which the EC50 with Plasmodium falciparum is 0.43 µM; with HepG2, above 40 µM. Also, in assay [2], the inhibition result is “Active”. The 50% inhibitory concentration (IC50) in assay [1] turned out to be 0.019 µM.
Turning to `CC(C)C[C@H](NC(=O)[C@@H](NC(=O)[C@H](CCCNC(=N)N)NC(=O)OCc1ccccc1)[C@H](C)c1ccccc1)[C@@H](O)CC(=O)NCCc1ccccc1`, the EC50 in the assay on Plasmodium falciparum was above 10 µM; in the assay with HepG2, 35.4 µM. For the same compound, in assay [1], the IC50 was above 10 µM.
For `CCC(CC)[C@H](NC(=O)[C@H](CCCNC(=N)N)NC(=O)OCc1ccccc1)C(=O)N[C@@H](CC(C)C)[C@@H](O)CC(=O)NCCc1ccccc1`, the EC50 in the assay with Plasmodium falciparum is 4.11 µM; in the assay on HepG2 it was above 40 µM. Further, the IC50 in assay [1] worked out at 0.112 µM.
`CC(C)C[C@H](NC(=O)[C@@H](NC(=O)[C@H](CCCNC(=N)N)NC(=O)OCc1ccccc1)[C@H](O)c1ccccc1)[C@@H](O)CC(=O)NCCc1ccccc1`: the values for the EC50 in the assay with Plasmodium falciparum and with HepG2 were above 10 µM and above 40 µM, respectively. Further, the IC50 in assay [1] worked out at 6.56 µM.
On to `CC(C)C[C@H](NC(=O)[C@@H](NC(=O)[C@H](CCCNC(=N)N)NC(=O)OCc1ccccc1)C(C)(C)O)[C@@H](O)CC(=O)NCCc1ccccc1`, for which the EC50 in the assay on Plasmodium falciparum was above 10 µM; in the assay on HepG2, above 40 µM. Besides, in assay [1], the IC50 was 3.01 µM.
With `CC(C)C[C@H](NC(=O)[C@@H](NC(=O)[C@H](CCONC(=N)N)NC(=O)OCc1ccccc1)C1CCCCC1)[C@@H](O)CC(=O)NCCc1ccccc1`, the EC50 is 0.09 µM in the assay with Plasmodium falciparum and above 40 µM in the assay with HepG2. Moreover, in assay [3], the inhibition entry was “Active”. In assay [1], the IC50 amounted to 0.005 µM.
For `CC(C)C[C@H](NC(=O)[C@@H](NC(=O)[C@H](CCONC(=N)N)NC(=O)OCc1ccccc1)c1ccccc1)[C@@H](O)CC(=O)NCCc1ccccc1`, the concentration giving a half-maximal response (EC50) is 0.07 µM in the assay with Plasmodium falciparum and above 40 µM in the assay with HepG2. Further, the inhibition entry in assay [4] was “Active”. The IC50 in assay [1] was found to be 0.003 µM.
Take `CC[C@H](C)[C@H](NC(=O)[C@H](CCONC(=N)N)NC(=O)OCc1ccccc1)C(=O)N[C@@H](CC(C)C)[C@@H](O)CC(=O)NCCc1ccccc1`: the EC50 in the assay with Plasmodium falciparum stood at 0.18 µM. The IC50 in assay [1] came to 0.016 µM.
In the case of `CC(C)C[C@H](NC(=O)[C@H](C)NC(=O)[C@H](CCCNC(=N)N)NC(=O)OCc1ccccc1)[C@@H](O)CC(=O)NCCc1ccccc1` (Cbz-Arg-Ala-[Sta]-NHPhenethyl), the EC50 in the assay on Plasmodium falciparum was above 10 µM; in the assay on HepG2, above 40 µM. Moreover, the IC50 in assay [1] was found to be 7.18 µM.
Regarding `CC[C@H](C)[C@H](NC(=O)[C@H](CCCNC(=N)N)NC(=O)OCc1ccccc1)C(=O)N[C@@H](CC(C)C)[C@@H](O)CC(=O)NCCc1ccccc1` (Cbz-Arg-Ile-[Sta]-NHPhenethyl), the EC50 with Plasmodium falciparum is 1.03 µM. The half-inhibitory concentration (IC50) in assay [1] came to 0.026 µM.
As to `CC(C)C[C@H](NC(=O)[C@H](CCCNC(=N)N)NC(=O)OCc1ccccc1)C(=O)N[C@@H](CC(C)C)[C@@H](O)CC(=O)NCCc1ccccc1` (Cbz-Arg-Leu-[Sta]-NHPhenethyl), the concentration for a half-maximal effect (EC50) with Plasmodium falciparum was 5 µM; in the assay on HepG2, above 40 µM. The IC50 in assay [1] worked out at 0.165 µM.
As for `CC(C)C[C@H](NC(=O)[C@H](Cc1ccccc1)NC(=O)[C@H](CCCNC(=N)N)NC(=O)OCc1ccccc1)[C@@H](O)CC(=O)NCCc1ccccc1` (Cbz-Arg-Phe-[Sta]-NHPhenethyl), the EC50 in the assay with Plasmodium falciparum is above 10 µM; in the assay on HepG2 it was above 40 µM. In addition, the IC50 in assay [1] was 3.12 µM.
For the compound `CC(C)C[C@H](NC(=O)[C@H](CO)NC(=O)[C@H](CCCNC(=N)N)NC(=O)OCc1ccccc1)[C@@H](O)CC(=O)NCCc1ccccc1` (Cbz-Arg-Ser-[Sta]-NHPhenethyl), the concentration for a half-maximal effect (EC50) in the assay with Plasmodium falciparum was above 10 µM; in the assay on HepG2, above 40 µM. In addition, the IC50 in assay [1] was above 10 µM.
With `CC(C)C[C@H](NC(=O)[C@@H](NC(=O)[C@H](CCCNC(=N)N)NC(=O)OCc1ccccc1)[C@@H](C)O)[C@@H](O)CC(=O)NCCc1ccccc1` (Cbz-Arg-Thr-[Sta]-NHPhenethyl), the EC50 with Plasmodium falciparum is above 10 µM; with HepG2, above 40 µM. Besides, the IC50 in assay [1] was 2.02 µM.
For `CC(C)C[C@H](NC(=O)[C@@H](NC(=O)[C@H](CCCNC(=N)N)NC(=O)OCc1ccccc1)C(C)C)[C@@H](O)CC(=O)NCCc1ccccc1` (Cbz-Arg-Val-[Sta]-NHPhenethyl), the half-maximal effective concentration (EC50) is 3.39 µM with Plasmodium falciparum and above 40 µM in the assay on HepG2. The IC50 in assay [1] stood at 0.116 µM.
`CC[C@H](NC(=O)[C@H](CCCNC(=N)N)NC(=O)OCc1ccccc1)C(=O)N[C@@H](CC(C)C)[C@@H](O)CC(=O)NCCc1ccccc1` (Cbz-Arg-[Abu]-[Sta]-NHPhenethyl): the figures for the EC50 in the assay with Plasmodium falciparum and with HepG2 were 3.14 µM and above 40 µM, respectively. Moreover, in assay [1], the IC50 came out at 0.507 µM.
Turning to `CC(C)C[C@H](NC(=O)[C@@H](NC(=O)[C@H](CCCNC(=N)N)NC(=O)OCc1ccccc1)C1CCCCC1)[C@@H](O)CC(=O)NCCc1ccccc1` (Cbz-Arg-[Chg]-[Sta]-NHPhenethyl), the EC50 with Plasmodium falciparum worked out at 1.22 µM; in the assay on HepG2 it was 36.7 µM. Besides, in assay [3], the inhibition result was “Active”. For the same compound, in assay [1], the IC50 was determined as 0.029 µM.
For `CC(C)C[C@H](NC(=O)[C@@H](NC(=O)[C@H](CCCNC(=N)N)NC(=O)OCc1ccccc1)C(c1ccccc1)c1ccccc1)[C@@H](O)CC(=O)NCCc1ccccc1` (Cbz-Arg-[Dip]-[Sta]-NHPhenethyl), the EC50 in the assay with Plasmodium falciparum was above 10 µM; in the assay on HepG2, above 40 µM. For the same compound, the half-maximal inhibitory concentration (IC50) in assay [1] is above 10 µM.
For the compound `CC(C)C[C@H](NC(=O)[C@@H](NC(=O)[C@H](CCCNC(=N)N)NC(=O)OCc1ccccc1)C1CCCC1)[C@@H](O)CC(=O)NCCc1ccccc1` (Cbz-Arg-[Gly(cPent)]-[Sta]-NHPhenethyl), the values for the EC50 in the assay with Plasmodium falciparum and in the assay with HepG2 were 2.73 µM and above 40 µM, respectively. The IC50 in assay [1] is 0.055 µM.
The matching figures for `CC(C)C[C@H](NC(=O)[C@@H](NC(=O)[C@H](CCCNC(=N)N)NC(=O)OCc1ccccc1)C1Cc2ccccc2C1)[C@@H](O)CC(=O)NCCc1ccccc1` (Cbz-Arg-[Igl]-[Sta]-NHPhenethyl): 6.18 µM, 23.5 µM and 0.661 µM.
With `CCC[C@H](NC(=O)[C@H](CCCNC(=N)N)NC(=O)OCc1ccccc1)C(=O)N[C@@H](CC(C)C)[C@@H](O)CC(=O)NCCc1ccccc1` (Cbz-Arg-[Nva]-[Sta]-NHPhenethyl), in the assay with Plasmodium falciparum, the EC50 amounted to 2.4 µM. The IC50 in assay [1] was 0.116 µM.
`CC(C)C[C@H](NC(=O)[C@@H](NC(=O)[C@H](CCCNC(=N)N)NC(=O)OCc1ccccc1)c1ccccc1)[C@@H](O)CC(=O)NCCc1ccccc1` (Cbz-Arg-[Phg]-[Sta]-NHPhenethyl): the EC50 in the assay on Plasmodium falciparum is 1.36 µM; in the assay with HepG2, above 40 µM. Besides, the inhibition entry in assay [4] was “Active”. In addition, in assay [1], the half-maximal inhibitory concentration (IC50) was found to be 0.024 µM.
On to `CC(C)C[C@H](NC(=O)[C@@H](NC(=O)[C@H](CCCNC(=N)N)NC(=O)OCc1ccccc1)C(C)(C)C)[C@@H](O)CC(=O)NCCc1ccccc1` (Cbz-Arg-[Tle]-[Sta]-NHPhenethyl), for which the figures for the half-maximal effective concentration (EC50) in the assay on Plasmodium falciparum and with HepG2 were above 10 µM and above 40 µM, respectively. In addition, in assay [1], the IC50 came to 6.7 µM.
As to `O[C@@H](c1cc(C(F)(F)F)nc2c(C(F)(F)F)cccc12)[C@H]1CCCCN1` [(S,R)-MEFLOQUINE], the EC50 with Plasmodium falciparum was 0.013 µM; with HepG2, 9.8 µM.
On to `CC(C)C[C@H](NC(=O)[C@H](Cc1ccccc1)NC(=O)c1cnccn1)B(O)O` [BORTEZOMIB], for which the response in the assay on HepG2 was half-maximal at 0.01 µM (EC50).
`CCN(CC)CCCC(C)Nc1ccnc2cc(Cl)ccc12` (centres undefined) [CHLOROQUINE]: the EC50 was determined as 0.006 µM with Plasmodium falciparum and 10.1 µM with HepG2.
